# Measurements from ChEMBL document CHEMBL1134792, “Antimitotic antitumor agents: synthesis, structure-activity relationships, and biological characterization of N-aryl-N'-(2-chloroethyl)ureas as new selective alkylating agents” (J Med Chem, 2001).
# The source made the active and inactive calls. The calls are words filed in the database; no cut-off is given here.
# Tests used:
# [1] = system: L1210; experiment: Dose required to inhibit cell growth was determined against L1210 cell line of murine lymphocytotic leukemia; type: functional, cell-based; conditions: Mus musculus
# In short: (§1)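 Alamar Blue growth assay. (1–5) × 10^3 cells per well preincubated 24 h, then exposed to increasing drug concentrations for 72 h at 37 °C. Medium replaced with PBS containing 20% Alamar Blue, fluorescence read at 485/590 nm. IC50 is the dose inhibiting growth by 50%.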
# [2] = system: HT-29; experiment: Dose required to inhibit cell growth was determined against HT-29 cell line of human adenocarcinoma; Not active represents IC50 >400 uM; type: functional, cell-based
# In short: (§2)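 Alamar Blue growth-inhibition assay. Cells ((1–5) × 10³ per well) were preincubated for 24 h, then exposed to increasing drug concentrations for 72 h at 37 °C. Alamar Blue (20%) was added and fluorescence read at ex 485 / em 590 nm. IC50 is the dose inhibiting growth by 50%. Means of ≥3 independent determinations.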
# [3] = system: MDA-MB-231; experiment: Dose required to inhibit cell growth was determined against MDA-MB-231 cell line of human non-hormone dependent breast carcinoma; Not active represents IC50 >400 uM; type: functional, cell-based; in short: as §2
# [4] = system: CHO; experiment: Dose required to inhibit cell growth was determined against CHO cell line; Not active represents IC50 >400 uM; type: functional, cell-based; conditions: Cricetulus griseus; in short: as §2
# [5] = system: K562; experiment: Dose required to inhibit cell growth was determined against K562 cell line of chronic myelogenous leukemia; type: functional, cell-based; conditions: Homo sapiens; in short: as §1
# [6] = system: LoVo; experiment: Dose to inhibit cell growth determined against LoVo cell line of human adenocarcinoma; type: functional, cell-based; in short: as §1
# [7] = system: P388; experiment: Dose required to inhibit cell growth was determined against P388D1 cell line of murine lymphocytotic leukemia; type: functional, cell-based; conditions: Mus musculus; in short: as §1
# [8] = Alkylating activity by using 4-(4-nitrobenzyl)-pyridine (NBP) colorimetric assay
# In short: (§3)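 NBP colorimetric assay. Drug at 400 nmol/mL in ethanol was mixed with 10% NBP in ethanol and 50 mM sodium acetate pH 4.3, then heated at 80 °C for 60, 90, 120 or 150 min. Samples were chilled and basified with KOH/ethanol, and A570 was read against a drug-free blank. The alkylation rate (A570/min) is the slope of a linear regression of absorbance vs time. Mean ± SD of ≥3 independent experiments.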
# [9] = system: MDA-MB-231; experiment: Dose required to inhibit cell growth was determined against MDA-MB-231 cell line of human non-hormone dependent breast carcinoma; type: functional, cell-based; in short: as §1
# [10] = system: HT-29; experiment: Dose required to inhibit cell growth was determined against HT-29 cell line of human adenocarcinoma; type: functional, cell-based; in short: as §1
# [11] = system: CHO; experiment: Dose required to inhibit cell growth was determined against CHO cell line; type: functional, cell-based; conditions: Cricetulus griseus; in short: as §1
# [12] = system: MDA-MB-231; experiment: DNA damages caused in MDA-MB-231 cells after 2 hr exposure to a concentration of 400 uM; type: functional, Homo sapiens
# In short: (§4)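 Growing MDA-MB-231 cells held 2 h at 37 °C in medium with or without 400 μM compound. Cells washed in cold PBS and lysed in Tris/SDS/EDTA/deferoxamine/proteinase K buffer. DNA isolated by salting out, then 3'-end labeled by T4 DNA polymerase nucleotide exchange. Incorporated radioactivity measured by dot filtration, expressed as dCps exchanged/ng DNA. Means ± SD, ≥3 determinations.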
# [13] = Glutathione activity was measured after incubation with a conc. of 500 uM
# In short: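 Cell-free thiol assay. GSH 500 µM with 1 mM EDTA and 500 µM drug (from 2% ethanol solution) in 0.1 M phosphate buffer pH 7.4, 60 min at room temperature. DTNB (0.133 mM) was then added and A412 read. Reported as % of no-drug control, in triplicate.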
# [14] = biological target: T1, Glutathione reductase, mitochondrial (Homo sapiens) (UniProt P00390); experiment: Glutathione reductase activity was measured after incubation with a conc. of 500 uM; type: functional
# T1 sequence (whole entry): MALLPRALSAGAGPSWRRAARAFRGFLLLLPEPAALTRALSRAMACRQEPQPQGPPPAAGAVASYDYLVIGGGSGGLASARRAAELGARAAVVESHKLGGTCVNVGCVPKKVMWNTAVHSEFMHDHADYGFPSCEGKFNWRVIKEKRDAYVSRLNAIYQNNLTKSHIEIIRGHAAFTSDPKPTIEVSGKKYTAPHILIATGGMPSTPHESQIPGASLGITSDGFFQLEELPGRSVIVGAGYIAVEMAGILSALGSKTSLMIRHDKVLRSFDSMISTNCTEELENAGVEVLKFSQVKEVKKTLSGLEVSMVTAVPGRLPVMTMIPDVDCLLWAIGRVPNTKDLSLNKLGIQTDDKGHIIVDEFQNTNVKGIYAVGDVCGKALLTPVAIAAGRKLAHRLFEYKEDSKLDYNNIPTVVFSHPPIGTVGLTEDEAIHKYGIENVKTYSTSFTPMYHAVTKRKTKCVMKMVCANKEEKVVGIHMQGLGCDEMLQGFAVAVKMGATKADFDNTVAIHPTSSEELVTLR
# In short: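 Purified glutathione reductase (0.016 U/mL) with 100 µM NADPH, 1 mM EDTA, 1 mg/mL BSA and 500 µM drug (from 2% ethanol solution) in 0.1 M phosphate pH 7.4, preincubated 60 min at 30 °C. GSSG was then added for 60 min at 30 °C. Activity is the […] over 3 min, as % of no-drug control, in triplicate.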
# [15] = system: MDA-MB-231; experiment: Beta tubulin alkylation activity in MDA-MB-231 cells; type: functional, Homo sapiens; design: concentration or dose not given beside the values
# In short: (§5)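 MDA-MB-231 cells (~5 × 10^6), exponentially growing, exposed to 30 μM compound for 24 h at 37 °C. Lysed in Laemmli buffer, run on 10% SDS-PAGE, immunoblotted with anti-β-tubulin (TUB 2.1, 1:500) and peroxidase anti-mouse secondary, ECL detection. Normal and alkylated band densities integrated to give % alkylated β-tubulin. Representative of three experiments.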
# [16] = system: MDA-MB-231; experiment: DNA damages caused in MDA-MB-231 cells after 2 hr compound exposure to 400 uM concentration; type: functional, Homo sapiens; in short: as §4
# [17] = system: LoVo; experiment: Dose required to inhibit cell growth was determined against LoVo cell line of human adenocarcinoma; NA= Not active represents IC50 >400 uM; type: functional, cell-based; in short: as §2
# [18] = system: MDA-MB-231; experiment: Dose required to inhibit cell growth was determined against MDA-MB-231 cell line of human non-hormone dependent breast carcinoma; NA= Not active represents IC50 >400 uM; type: functional, cell-based; in short: as §2
# [19] = system: P388; experiment: Dose required to inhibit cell growth was determined against P388D1 cell line of murine lymphocytotic leukemia; NA= Not active represents IC50 >400 uM; type: functional, cell-based; conditions: Mus musculus; in short: as §2
# [20] = Alkylating activity by using 4-(4-nitrobenzyl)-pyridine(NBP) colorimetric assay; in short: as §3
# [21] = Alkylating activity using 4-(4-nitrobenzyl)-pyridine(NBP) colorimetric assay
# [22] = system: MDA-MB-231; experiment: Beta tubulin alkylation activity in MDA-MB-231 cells; not determined; type: functional, Homo sapiens; in short: as §5
# [23] = system: HT-29; experiment: Dose required to inhibit cell growth was determined against HT-29 cell line of human adenocarcinoma; NA= Not active represents IC50 >400 uM; type: functional, cell-based; in short: as §2
# [24] = system: LoVo; experiment: Dose required to inhibit cell growth was determined against LoVo cell line a human colon adenocarcinoma; NA= Not active represents IC50 >400 uM; type: functional, cell-based; in short: as §2
smiles,measurement,setting,value
CNC(=O)Nc1ccc(C(C)C)cc1,IC50,[1],135 µM
same,NA,[2],inactive
same,NA,[3],inactive
same,NA,[4],inactive
same,IC50,[5],198 µM
O=C(O)CCCc1ccc(N(CCCl)CCCl)cc1 [CHLORAMBUCIL],IC50,[6],9 µM
same,IC50,[1],3 µM
same,IC50,[7],7 µM
same,Activity,[8],39 A570 min-1
same,IC50,[9],80 µM
same,IC50,[10],> 100 µM
same,IC50,[11],30 µM
same,DNA damage,[12],12.7 10e7 exchanged dCps (ng of DNA)
same,IC50,[5],11 µM
O=C(NCCCl)Nc1ccc(I)cc1,Activity,[13],100%
same,IC50,[6],5.4 µM
same,IC50,[1],3.8 µM
same,Activity,[14],98%
same,IC50,[7],5.4 µM
same,Activity,[15],44%
same,DNA damage,[16],2.66 10e7 exchanged dCps (ng of DNA)
same,Activity,[8],3.1 A570 min-1
same,IC50,[9],5.7 µM
same,IC50,[10],3.9 µM
same,IC50,[11],4.8 µM
same,IC50,[5],2.1 µM
O=c1[nH]c2ccccc2c(=O)n1CCCl,NA,[17],inactive
same,NA,[18],inactive
same,NA,[19],inactive
CC(C)c1ccc(NC(=O)NCCCl)cc1,Activity,[13],100%
same,Activity,[20],3 A570 min-1
same,IC50,[6],1 µM
same,IC50,[1],1.2 µM
same,Activity,[14],100%
same,IC50,[7],2.1 µM
same,Activity,[15],65%
same,IC50,[9],2.5 µM
same,IC50,[10],5 µM
same,IC50,[11],3.2 µM
same,IC50,[5],1.3 µM
CCNC(=O)Nc1ccc(C(C)CC)cc1 (stereo not drawn),IC50,[1],43 µM
same,IC50,[10],132 µM
same,NA,[3],inactive
same,NA,[4],inactive
same,IC50,[5],101 µM
CCCCCCc1ccc(NC(=O)NCCCl)cc1,Activity,[13],100%
same,Activity,[20],3.1 A570 min-1
same,IC50,[6],6.1 µM
same,IC50,[1],5 µM
same,Activity,[14],99%
same,IC50,[7],8.2 µM
same,Activity,[15],34%
same,DNA damage,[16],2.32 10e7 exchanged dCps (ng of DNA)
same,IC50,[9],15 µM
same,IC50,[10],12 µM
same,IC50,[11],15 µM
same,IC50,[5],7.1 µM
CCNC(=O)Nc1ccc(C(C)(C)C)cc1,Activity,[21],0.07
same,Activity,[22],0
same,IC50,[10],83 µM
same,NA,[3],inactive
same,NA,[4],inactive
same,IC50,[5],84 µM
O=C(NCCCl)Nc1cccc2c1CCCC2,NA,[17],inactive
same,IC50,[1],55 µM
same,NA,[18],inactive
same,IC50,[11],56 µM
same,NA,[23],inactive
same,NA,[19],inactive
same,IC50,[5],76 µM
Cc1cccc(NC(=O)NCCCl)c1C,NA,[17],inactive
same,NA,[18],inactive
same,NA,[19],inactive
CCCNC(=O)Nc1ccc(C(C)CC)cc1 (stereo not drawn),IC50,[1],30 µM
same,IC50,[10],133 µM
same,NA,[3],inactive
same,NA,[4],inactive
same,IC50,[5],106 µM
Cc1cc(C)c(NC(=O)NCCCl)c(C)c1,NA,[17],inactive
same,NA,[18],inactive
same,NA,[19],inactive
O=C(NCCCl)Nc1ccccc1,IC50,[1],57 µM
same,Activity,[15],0%
same,IC50,[9],140 µM
same,IC50,[10],> 100 µM
same,NA,[19],inactive
same,IC50,[5],> 100 µM
same,NA,[24],inactive
